Test results from ChEMBL document CHEMBL4513216, “Probing the Open Global Health Chemical Diversity Library for Multistage-Active Starting Points for Next-Generation Antimalarials” (ACS Infect Dis, 2020).

Assay: Toxicity liver stage against HepG2, at 10uM
Type: cell-based
Set-up: test concentration 10 uM, cell line HepG2-A16-CD81EGFP
Conditions: human, HepG2-A16-CD81EGFP cells; read-out: INHIBITION
Summary of the method: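 Uninfected HepG2-A16-CD81EGFP cells, 3 × 10^3 per well, 1536-well, plated on prespotted compound at 10 μM final, parasite-free screening media added to match infected plates; puromycin 10 μM positive, DMSO 0.5% negative; run in parallel with 48 h PbLuc assay at 37 °C, 5% CO2; viability by CellTiter-Glo luminescence, normalized to controls.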

Row | SMILES | cytotoxicity at 10 µM [%]
1 | CCOCC(O)CN1CCN(C(=O)c2cccc(F)c2)CC1 (stereo unspecified) | -11.1
2 | COc1ccc(S(=O)(=O)NCC(O)c2sccc2C)cc1C (stereo unspecified) | 1.69
3 | COc1ccc(CN2CC(O)CN(C(=O)c3ccccc3)CC2=O)cc1 (stereo unspecified) | 0.331
4 | COc1ccccc1OCCN(C)c1cc(C)nc(N)n1 | 10.4
5 | O=C(c1ccc2[nH]nnc2c1)N1CCCC(n2cccn2)C1 (stereo unspecified) | -1.56
6 | CCOc1cccc(C(C)NC(=O)N2CCC(C(N)=O)CC2)c1 (stereo unspecified) | -2.95
7 | Cc1csc(CNC(=O)NC(C)c2ccc3c(c2)CCC(=O)N3)n1 (stereo unspecified) | 4.17
8 | CN1CCCN(C(=O)c2nc3c(n2C)CCN(c2ncccn2)C3)CC1 | -9.18
9 | Cc1n[nH]c(C2CN(CC(=O)NCCc3ccccc3)CCO2)n1 (stereo unspecified) | 10.2
10 | CCCN(CCOC)c1nc(C)nc2sccc12 | -134
11 | COc1cc(OC)cc(N2CCC(NC(=O)c3ccc[nH]3)CC2)c1 | -4.83
12 | COc1cccc2c1ccn2CCNC(=O)CC(C)C | 4.38
13 | Cc1cc(C)n(CC2CCCCN2CC(=O)Nc2cccnc2)n1 (stereo unspecified) | 6.46
14 | CCN(CC)Cc1ccc(C(=O)N2CCCCC2Cn2cccn2)o1 (stereo unspecified) | -7.89
15 | Cc1cc(C(=O)NCC(c2ccsc2)N(C)C)no1 (stereo unspecified) | -18.3
16 | Cc1ccc(CN2CCOCC2)cc1NCc1ccsc1 | -8.84
17 | COc1ncccc1NC(=O)N1CCC(CNC(C)=O)CC1 | 3.61
18 | CCN1CCCC1CN(Cc1ccon1)CC1CCN(CCOC)CC1 (stereo unspecified) | -0.525
19 | CCOc1ccccc1N1CCN(C(=O)c2cc[nH]n2)CC1 | -11
20 | O=C(c1ccno1)N1CCn2cc(CN3CCCCC3)nc2C1 | -77.2
21 | O=C(c1cscn1)N1CCC2(CN(Cc3ccncc3)C2)C1 | 6.82
22 | COc1ccc2c(c1)CC(C1CCOCC1)N(C(=O)c1ccn(C)n1)C2 (stereo unspecified) | 1.78
23 | CCCN1CCN(C(=O)c2cccc(C)n2)[C@H]2CS(=O)(=O)C[C@H]21 | 2.13

Row | SMILES | cytotoxicity at 10 µM [%]
24 | O=C1OCCN1CCS(=O)(=O)c1cccc(Br)c1 | 6.29
25 | COc1ccccc1C(=O)NCc1n[nH]c(C)n1 | -0.519
26 | O=C([C@@H]1COC[C@H]2CN(C3CCCC3)C[C@H]21)N1CCC(F)CC1 | -103
27 | O=C(C1CCC2(CCN(c3ncccn3)CC2)CO1)N1CCCC1 (stereo unspecified) | 5.59
28 | COc1c(C)cnc(CNCC(C)C)c1C | -0.135
29 | O=C1N(CCc2ccccc2)CCCC12CCN(C(CO)CO)C2 (stereo unspecified) | -3.25
30 | CC(C)N1CCC(c2n[nH]cc2-c2ccnc(N)c2)C1 (stereo unspecified) | 2.16
31 | CN(C)CCNC(=O)C1Cc2nc(-c3ccsc3)sc2N1CC1CC1 (stereo unspecified) | 3.54
32 | Cc1noc(C)c1CNc1cccc(C(=O)N(C)c2ccccc2)c1 | 17.5
33 | O=C1CO[C@@H]2CN(Cc3cccnc3)C[C@H]2N1Cc1ccncc1 | -77.6
34 | CN1CCN(CC2CC2)C(=O)c2cnc(N3CCOCC3)nc21 | -10.3
35 | CC(C)c1cncnc1N1CC[C@H](N2CCOCC2)[C@H](CCCO)C1 | 5.86
36 | CN1CCN(c2cccc(NC(=O)NCc3csc(N(C)C)n3)c2)C1=O | 0.91
37 | c1cncc(CN2CC[C@@H]3O[C@H](COCCN4CCCC4)CC[C@@H]32)c1 | -156
38 | COCC(C)NC(=O)NCCc1cccc(OC)c1O (stereo unspecified) | 7.87
39 | O=C(c1ccncc1)N1CCC(c2nc(O)cc(-c3ccncc3)n2)C1 (stereo unspecified) | 0.873
40 | COCCN1C(=O)CC(c2cccnc2)C12CCN(C(=O)C1CC1)CC2 (stereo unspecified) | -104
41 | O=C(NCCNc1ncccn1)C1CCN(c2ncccn2)CC1 | -7.67
42 | Cc1cnc(CN(C)C2CCN(Cc3nc4ccccc4o3)C2)o1 (stereo unspecified) | -19.4
43 | O=C(CN1CCOC(c2ccccc2C(F)(F)F)C1)NC1CC1 (stereo unspecified) | 3.02
44 | CCN(Cc1ccco1)C(=O)NCc1nnc2n1CCC2 | -10.3
45 | CN(C)C(=O)CN1CCC2(COCc3cnc(-c4cccnc4)nc32)C1 (stereo unspecified) | -115
46 | CNc1nc(CNC(=O)Nc2cccc(Cl)c2Cl)cs1 | -15.8

Row | SMILES | cytotoxicity at 10 µM [%]
47 | CCOc1ccnc(N2CCN(C(=O)c3ccn(C)c(=O)c3)CC2)n1 | -14.8
48 | COCCNC(=O)C1CC(=O)N(c2n[nH]c3cccc(F)c23)C1 (stereo unspecified) | 3.23
49 | Cn1cc(C(=O)N[C@H]2CN(S(C)(=O)=O)[C@@H]3CCCO[C@H]23)cn1 | -16
50 | Cc1ccc(-n2ccnc2-c2cn(C3CCNCC3)nn2)c(Cl)c1 | 3.07
51 | COC(=O)C1CCN(C(=O)Cn2ccc(-c3ccc(F)cc3)n2)CC1 | -5.31
52 | CN(C(=O)Nc1ccncc1)C1CCN(c2ccc(Cl)cc2)CC1 | 1.44
53 | CN1CCN(C(=O)NC2CC2)Cc2cccnc21 | -2.96
54 | COCCN1CCCC2(CCN(c3ncc(Cl)cc3Cl)C2)C1=O (stereo unspecified) | 9.44
55 | CN(C)CCO[C@@H]1CC[C@H]2[C@H]1OCCN2C(=O)COc1ccccc1 | -4.84
56 | O=C(c1ccc2nncn2c1)N1CCCC1c1noc(C2CC2)n1 (stereo unspecified) | -7.11
57 | Cn1ccnc1CNc1c(F)cccc1-n1cccn1 | -5.2
58 | CCNC(=O)N1CCC(n2ccc(C(F)(F)F)n2)CC1 | 10.5
59 | CC(NC(=O)NCc1cccc(N2CCCC2=O)c1)c1ccccc1 (stereo unspecified) | 4.52
60 | Cc1oncc1C(=O)NCC1(O)CCc2ccccc2C1 (stereo unspecified) | -6.29
61 | COc1c(C(=O)NCC(C)C)nnn1Cc1ccccc1 | 12
62 | Cc1nnc(N2C[C@H](OCc3cccnc3)[C@H]3OCCC[C@H]32)s1 | 10.8
63 | CS(=O)(=O)c1cncnc1C1CCCN(C(=O)Nc2ccccc2F)C1 (stereo unspecified) | -0.675
64 | COc1c(C)cc(S(=O)(=O)NCC2CNCCOC2)cc1C (stereo unspecified) | -3.53
65 | COCCC(=O)N1CCCC1c1csc(Nc2ccccn2)n1 (stereo unspecified) | -13.2
66 | CCCn1ncnc1C(C)NC(=O)CC1CCN(C(C)C)CC1 (stereo unspecified) | -150
67 | Cc1csc(C(Cc2ccsc2)NC(=O)Cn2cccnc2=O)n1 (stereo unspecified) | -22.2
68 | CS(=O)(=O)CCOCCNc1ccc2ccc(F)cc2n1 | 3.55
69 | Cc1ccc(-n2ccc3nc(N4CCCC4)ncc3c2=O)cc1C | 7.51

Row | SMILES | cytotoxicity at 10 µM [%]
70 | COCc1nc(NC(C)c2c(C)n[nH]c2C)c2cnn(C)c2n1 (stereo unspecified) | -13.4
71 | CCC[C@H]1CN(Cc2ccc(N(C)C)nc2)C[C@@H]1NC(=O)CO | 9.23
72 | Cc1cc(=O)n2ncnc2n1CC(O)c1ccccc1 (stereo unspecified) | -7.82
73 | CC1CN(Cc2cc(C#N)ccc2F)CCN1Cc1nccn1C (stereo unspecified) | -6.33
74 | O=C(Cc1ccsc1)NCC1Cn2nnc(-c3ccoc3)c2CO1 (stereo unspecified) | 17.6
75 | CNc1ccc(C2CN(c3cc(C)ncn3)CCO2)nc1 (stereo unspecified) | 7.14
76 | COC(=O)C(CCSC)NC(=O)Cc1c(C)nn(-c2ccccc2)c1C (stereo unspecified) | -4.31
77 | O=C(NCc1ccc(-n2cncn2)nc1)c1ccc2c(c1)CCC2 | -16.5
78 | CN(C)c1cc(CNc2cncc(-n3cccn3)n2)ccn1 | 6.26
79 | CS(=O)(=O)NCCNC(=O)c1cnc(-c2ccccc2)nc1 | 5.3
80 | Cc1ccc(N2CC[C@H]3CN(C(=O)c4ccn(C)n4)C[C@H]3C2)nn1 | -102
81 | CCc1noc(C2CCCCN2C(=O)c2ccc(C)o2)n1 (stereo unspecified) | 14
82 | CCn1cc(N)c(C(=O)NCc2cnn(C)c2)n1 | -0.729
83 | O=C(NC1CCCC1)O[C@H]1COCCN(c2nc3ccccc3o2)C1 | -3.51
84 | Cc1nc([C@H]2C[C@@H]3CCN(Cc4cnn(C)c4)C[C@H]3O2)sc1C | -1.96
85 | Cc1ccc(CN(C)C(=O)c2cnsn2)cc1 | -16.4
86 | C[C@@H]1CN(C(=O)c2ccc[nH]2)C[C@]12CCN(CCN1CCCC1)C2=O | 10.4
87 | CN(C(=O)c1cccc(Cl)c1)C1CCN(c2ccccn2)CC1 | -8.8
88 | Cc1nc(CN2CCC23CCN(C(=O)c2ccco2)CC3)cs1 | -98.9
89 | CN(C)C(=O)NCc1ncn2c1CN(S(C)(=O)=O)CCC2 | 11
90 | O=C(NCCc1ccc2c(c1)OCO2)C1CCCN(Cc2ccco2)C1 (stereo unspecified) | 0.209
91 | CCc1cc(=O)[nH]c(-c2ccc(NC(C)CN3CCOCC3)nc2)n1 (stereo unspecified) | -145
92 | CCn1cc(NC(=O)NCCN2CCCc3ccccc32)cn1 | 2.96

Row | SMILES | cytotoxicity at 10 µM [%]
93 | CC1c2ncc(CN3CCN(C)CC3)n2CCN1Cc1cccnc1 (stereo unspecified) | -2.12
94 | c1cnc(NC2COC3(CCN(Cc4cc[nH]n4)CC3)C2)nc1 (stereo unspecified) | -1.17
95 | Cc1oc(C)c(C(=O)NCc2cccc(C(N)=O)c2)c1C | -15.8
96 | COCC1c2nnn(CC3CC3)c2CCN1C(=O)c1cc(C)[nH]c1C (stereo unspecified) | -140
97 | CS(=O)(=O)c1cn[nH]c1C1CCCCN1C(=O)c1cnccn1 (stereo unspecified) | -2.13
98 | CC(C)N(CC(C)(C)O)C(=O)NC1CC1 | 5.73
99 | Cc1cc(O)nc(C2CCN(C(=O)CO)CC2)n1 | 0.01
100 | Cc1ccc(C)c(CC(=O)Nc2cnccc2SCCCO)c1 | 21.2
101 | O=C(Nc1ccc(N2CCCC2)nc1)N1CCc2sccc2C1 | -16.6
102 | CCc1nc2c(s1)C(N(C)C(C)=O)CCC2 (stereo unspecified) | -11.6
103 | CCSc1nc(N)c(NC(=O)c2ccc(C)cc2)c(=O)[nH]1 | -57.3
104 | CC(=O)N1CCCCC1c1nc2c(c(NC3CCCC3)n1)CN(C)CC2 (stereo unspecified) | -13
105 | O=C(c1ccccn1)N1CCN(c2ccc(-c3cccnc3)nn2)CC1 | 2.84
106 | Fc1ccc(C2(CNC3=NCCCN3)CCC2)cc1 | 7.2
107 | O=C(NCc1nnc2n1CCCC2)c1cn(-c2ccccc2)nn1 | -2.12
108 | Cn1cc(CN2CCN(CC3(c4ccccc4)CC3)CC2)cn1 | 2.86
109 | CC(C)=CCNC1CCCN(c2ccc(C)nn2)C1 (stereo unspecified) | 5.23
110 | CCc1nnc(CN2CCC(C3CCCCCN3C(C)=O)CC2)o1 (stereo unspecified) | -43
111 | COc1cccc(N2CCC(N3C[C@@H](NC(C)=O)[C@H](C(C)C)C3)CC2)c1 | -9.98
